This passage reports MIC90 and IC50 results from ChEMBL document CHEMBL4373649, “Novel antimycobacterial C-21 amide derivatives of the antibiotic fusidic acid: synthesis, pharmacological evaluation and rationalization of media-dependent activity using molecular docking studies in the binding site of human serum albumin” (Medchemcomm, 2019).

The test system of test [1] is Mycobacterium tuberculosis. Briefly: Antimycobacterial activity against Mycobacterium tuberculosis H37RvMA ATCC 27294 cultured in protein-based Middlebrook 7H9 medium supplemented with glucose, albumin-dextrose-catalase and Tween 80 assessed as inhibition of bacterial growth incubated for 7 days in by alamar blue staining based assay. The class given is functional. The settings on record: H37RvMA ATCC 27294, 168 h. Put shortly:
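Broth microdilution MIC90 assay against H37RvMa (ATCC 27294). Culture grown to OD600 0.6–0.7, diluted 1:500. Compounds come from 10 mM DMSO stocks and are run as duplicate two-fold dilutions over 10 wells. Plates incubated at 37 °C, 5% CO2, humidified. AlamarBlue added on day 7 and incubated 24 h more, then read on day 8, visually (blue = no growth) or by fluorescence (excitation 540 nm).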
A general note: The colour change of resazurin is a common sign of viable cells or microbes.

For test [2], the system named is Mycobacterium tuberculosis. Briefly: Antimycobacterial activity against Mycobacterium tuberculosis H37RvMA ATCC 27294 cultured in non protein-based Middlebrook 7H9 medium supplemented with glucose-casitone-tyloxapol assessed as inhibition of bacterial growth incubated for 7 days in by alamar blue staining based assay. The class given is functional. The settings on record: H37RvMA ATCC 27294, 168 h. Put shortly:
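Medium is 7H9 with 0.03% Casitone, 0.4% glucose and 0.05% Tyloxapol. H37RvMa is grown to OD600 0.6–0.7 and diluted 1:500. Duplicate two-fold dilutions over 10 wells come from 10 mM DMSO stocks. Incubation at 37 °C, 5% CO2. AlamarBlue added on day 7. The MIC90 is the lowest concentration with no visible growth on day 8, or is read by fluorescence.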

A further test relates to CHO-K1. Briefly: Cytotoxicity against CHOK1 cells assessed as reduction in cell viability incubated for 48 hrs by MTT assay. The class given is cell-based. The settings on record: Cricetulus griseus, CHO-K1, 48 h. The essentials:
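CHO-K1 cells seeded at 10^5 cells/well 24 h before exposure, medium then replaced with fresh medium containing compound; 48 h at 37 °C, 5% CO2, MTT added at 44 h for 4 h, formazan dissolved in DMSO, OD read at 540 nm. Triplicates; DMSO stocks 2 mg/mL, poorly soluble samples as suspensions; emetine reference; IC50 from non-linear dose-response fit.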
On the technique in general: Tetrazolium dyes change colour on reduction, which living cells bring about.

The MIC90 is an inhibitory concentration at the 90% level, which refers to growth in some studies and to a panel of isolates in others. By IC50 is commonly meant the concentration needed to halve the response being measured.

The structures appear in SMILES notation. In brackets after ≈: the same amount, converted by molar mass.

On to `CC(=O)O[C@H]1C[C@@]2(C)[C@@H](C[C@@H](O)[C@H]3[C@@]4(C)CC[C@@H](O)[C@@H](C)[C@@H]4CC[C@@]32C)/C1=C(\CCC=C(C)C)C(=O)N[C@@H](C)C1CCCCC1`, for which the figures for the MIC90 in test [1] and in test [2] were > 125 µM and 4.5 µM (≈ 2.82 µg/mL), respectively. Moreover, in the test with CHO-K1, the half-inhibitory concentration (IC50) stood at 44.7 µM.
For `CC(=O)O[C@H]1C[C@@]2(C)[C@@H](C[C@@H](O)[C@H]3[C@@]4(C)CC[C@@H](O)[C@@H](C)[C@@H]4CC[C@@]32C)/C1=C(\CCC=C(C)C)C(=O)NC(C)c1ccc(F)cc1` (mixture of isomers) the same measures were > 125 µM, 19.8 µM and 45.3 µM.
The matching figures for `COc1ccc(NC(=O)/C(CCC=C(C)C)=C2\[C@@H](OC(C)=O)C[C@@]3(C)[C@H]2C[C@@H](O)[C@H]2[C@@]4(C)CC[C@@H](O)[C@@H](C)[C@@H]4CC[C@@]23C)cc1`: > 125 µM, > 125 µM and 47.1 µM.
For `CC[C@H]1CN2CCc3cc(OC)c(OC)cc3[C@@H]2C[C@@H]1C[C@H]1NCCc2cc(OC)c(OC)cc21` [EMETINE], the 50% inhibitory concentration (IC50) in the test with CHO-K1 stood at 0.02 µM.
Regarding `CC(=O)O[C@H]1C[C@@]2(C)[C@@H](C[C@@H](O)[C@H]3[C@@]4(C)CC[C@@H](O)[C@@H](C)[C@@H]4CC[C@@]32C)/C1=C(\CCC=C(C)C)C(=O)Nc1ccc(F)cc1`, the MIC90 in test [1] and in test [2] was 125 µM (≈ 76.2 µg/mL) each time. In the test with CHO-K1, the IC50 is 39.9 µM.
As to `COc1ccccc1NC(=O)/C(CCC=C(C)C)=C1\[C@@H](OC(C)=O)C[C@@]2(C)[C@H]1C[C@@H](O)[C@H]1[C@@]3(C)CC[C@@H](O)[C@@H](C)[C@@H]3CC[C@@]12C`, the MIC90 in test [1] came to 43.2 µM (≈ 26.9 µg/mL); in test [2] it was 6.2 µM (≈ 3.86 µg/mL). Moreover, in the test on CHO-K1, the IC50 is 46.1 µM.
Turning to `CO[C@H]1/C=C/O[C@@]2(C)Oc3c(C)c(O)c4c(O)c(c(/C=N/N5CCN(C)CC5)c(O)c4c3C2=O)NC(=O)/C(C)=C\C=C\[C@H](C)[C@H](O)[C@@H](C)[C@@H](O)[C@@H](C)[C@H](OC(C)=O)[C@@H]1C` [RIFAMPIN], the figures for the MIC90 in test [1] and in test [2] were 0.009 µM (≈ 0.00741 µg/mL) and 0.02 µM (≈ 0.0165 µg/mL), respectively.
For the compound `CC(=O)O[C@H]1C[C@@]2(C)[C@@H](C[C@@H](O)[C@H]3[C@@]4(C)CC[C@@H](O)[C@@H](C)[C@@H]4CC[C@@]32C)/C1=C(\CCC=C(C)C)C(=O)NCc1ccc(O)cc1`, the MIC90 in test [1] and in test [2] was 125 µM (≈ 77.7 µg/mL) each time. Besides, in the test on CHO-K1, the 50% inhibitory concentration (IC50) was > 50 µM.
With `CC(=O)O[C@H]1C[C@@]2(C)[C@@H](C[C@@H](O)[C@H]3[C@@]4(C)CC[C@@H](O)[C@@H](C)[C@@H]4CC[C@@]32C)/C1=C(\CCC=C(C)C)C(=O)N[C@H](C)C1CCCCC1`, the figures for the MIC90 in test [1] and in test [2] were > 125 µM and 7.45 µM (≈ 4.66 µg/mL), respectively. In the test with CHO-K1, the concentration for half-maximal inhibition (IC50) is > 50 µM.
The matching figures for `COc1cccc(NC(=O)/C(CCC=C(C)C)=C2\[C@@H](OC(C)=O)C[C@@]3(C)[C@H]2C[C@@H](O)[C@H]2[C@@]4(C)CC[C@@H](O)[C@@H](C)[C@@H]4CC[C@@]23C)c1`: > 125 µM, > 125 µM and 42.7 µM.
On to `CC(=O)O[C@H]1C[C@@]2(C)[C@@H](C[C@@H](O)[C@H]3[C@@]4(C)CC[C@@H](O)[C@@H](C)[C@@H]4CC[C@@]32C)/C1=C(\CCC=C(C)C)C(=O)NCc1ccccc1`, for which the MIC90 was 125 µM (≈ 75.7 µg/mL) in test [1] and > 125 µM in test [2]. Further, the half-maximal inhibitory concentration (IC50) in the test on CHO-K1 came out at 44.1 µM.
`CC(=O)O[C@H]1C[C@@]2(C)[C@@H](C[C@@H](O)[C@H]3[C@@]4(C)CC[C@@H](O)[C@@H](C)[C@@H]4CC[C@@]32C)/C1=C(\CCC=C(C)C)C(=O)N[C@H](C)c1ccccc1`: the MIC90 is > 125 µM in test [1] and 11 µM (≈ 6.82 µg/mL) in test [2]. Moreover, the IC50 with CHO-K1 stood at 47.6 µM.
With `CC(=O)O[C@H]1C[C@@]2(C)[C@@H](C[C@@H](O)[C@H]3[C@@]4(C)CC[C@@H](O)[C@@H](C)[C@@H]4CC[C@@]32C)/C1=C(\CCC=C(C)C)C(=O)NCc1ccc(C)cc1`, the values for the MIC90 in test [1] and in test [2] were 125 µM (≈ 77.5 µg/mL) and > 125 µM, respectively. In the test with CHO-K1, the IC50 was > 50 µM.
